Measurements taken from article PMC10688270 (Neurochemical research, 2019).
Entries after “also recorded” stand apart in the source; their conditions may differ. Like-named read-outs stand apart in the source and are kept apart here. Each block holds one molecule with its values, some of them ahead of it.

What was measured:
SXc− [1] = target: T1, SXc− (Homo sapiens, UniProt Q9UPY5); assay: Inhibition of SXc−-mediated uptake of 3H-L-Glu into SNB19 cells; format: cell-based; settings: for fold less effective than SAS: comparison of inhibition of SXc− with SAS
T1 sequence (Q9UPY5 1-501): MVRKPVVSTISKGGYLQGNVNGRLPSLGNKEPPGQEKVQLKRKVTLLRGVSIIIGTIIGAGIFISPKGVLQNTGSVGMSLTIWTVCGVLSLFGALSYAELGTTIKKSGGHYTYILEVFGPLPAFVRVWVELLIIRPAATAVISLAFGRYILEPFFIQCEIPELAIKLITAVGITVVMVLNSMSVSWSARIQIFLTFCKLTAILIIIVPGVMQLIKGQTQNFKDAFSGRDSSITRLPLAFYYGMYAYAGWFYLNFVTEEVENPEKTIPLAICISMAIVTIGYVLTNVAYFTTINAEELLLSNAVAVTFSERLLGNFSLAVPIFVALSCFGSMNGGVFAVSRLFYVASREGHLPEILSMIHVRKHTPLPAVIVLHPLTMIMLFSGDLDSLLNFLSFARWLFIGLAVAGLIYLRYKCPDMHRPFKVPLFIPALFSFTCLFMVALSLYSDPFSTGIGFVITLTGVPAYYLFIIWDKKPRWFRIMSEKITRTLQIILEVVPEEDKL
T1 sequence (P08195 1-529 partner): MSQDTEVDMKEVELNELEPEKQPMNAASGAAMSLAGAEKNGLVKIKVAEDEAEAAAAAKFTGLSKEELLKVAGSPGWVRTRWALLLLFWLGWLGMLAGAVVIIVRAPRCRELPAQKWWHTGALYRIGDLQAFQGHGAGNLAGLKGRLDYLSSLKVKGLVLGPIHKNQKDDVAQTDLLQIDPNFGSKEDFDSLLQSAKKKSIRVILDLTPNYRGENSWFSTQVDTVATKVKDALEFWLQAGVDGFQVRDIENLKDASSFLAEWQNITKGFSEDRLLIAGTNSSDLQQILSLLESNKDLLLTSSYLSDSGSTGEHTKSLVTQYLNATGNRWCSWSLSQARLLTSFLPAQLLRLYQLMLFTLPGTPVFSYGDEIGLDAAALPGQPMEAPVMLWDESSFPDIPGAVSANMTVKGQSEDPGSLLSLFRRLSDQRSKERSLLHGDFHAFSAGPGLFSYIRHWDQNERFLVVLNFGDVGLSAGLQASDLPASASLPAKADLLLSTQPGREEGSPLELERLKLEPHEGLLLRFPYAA
Method in brief: (§1)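 Human SNB19 glioma cells were grown in DMEM/F-12 (pH 7.4) with 10% fetal calf serum at 37°C and 5% CO2. They were seeded at 3×10^4 cells/well and used after 3 days at 80–90% confluence. Cells were pre-incubated 5 min at 30°C in Na+-free (choline-Cl) HEPES-buffered Hank's salt solution, pH 7.4. Test compound was added simultaneously with 3H-L-Glu for 5 min at 30°C. Uptake was read by scintillation counting, normalised to BCA protein, and corrected by subtracting 4°C accumulation. Duplicate wells per experiment; n ≥ 3 experiments.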

SXc− [2] = target: T1, SXc−; assay: Kinetic analysis; format: cell-based; settings: for Inhibitory Mechanism: V vs [S] and Lineweaver-Burk plots, SNB19 cells
Method in brief: as §1

SXc− [3] = settings: previous work; cited from earlier work
[4] = read-out: IC50 for the inhibition of SXc−-mediated uptake of 3H-L-Glu into SNB19 cells, Mean ± SEM (n ≥ 3), single concentration of L-Glu (100 μM), Na+-free buffer, 5 min, 30°C

Molecule: O=S(=O)(O)c1cc2cc(S(=O)(=O)O)c(O)cc2cc1O [3,6-dihydroxy-2,7-naphthylene-disulfonate]
- IC50 (SXc− [1]; [4]): > 500 µM

Molecule: Nc1cc(S(=O)(=O)O)cc2cc(S(=O)(=O)O)cc(O)c12 [4-Amino-5-OH-2,7-naphthylene-disulfonate]
- inhibitory activity at SXc− (in words) (SXc− [1]; 3H-L-Glu uptake into SNB19 cells): inactive
- IC50 (SXc− [1]; [4]): > 500 µM

Molecule: Nc1ccc(N=Nc2ccc(-c3ccc(N=Nc4ccc(N)c5ccc(S(=O)(=O)O)cc45)cc3)cc2)c2cc(S(=O)(=O)O)ccc12 [AANS #6]
- Inhibitory Mechanism (SXc− [2]): Noncompetitive (Mixed)
- Inhibitory Mechanism (SXc− [2]; listed as #6): mixed inhibition

Molecule: Nc1c(N=Nc2ccc([N+](=O)[O-])cc2)c(S(=O)(=O)[O-])cc2cc(S(=O)(=O)[O-])c(N=Nc3ccccc3)c(O)c12.[Na+].[Na+] [Acid Black 1]
- Inhibitory Mechanism (SXc− [2]): Competitive
- Inhibitory Mechanism (SXc− [2]; listed as Acid Black): competitive mechanism; also recorded: competitive inhibition

Molecule: O=C(O)c1cc(N=Nc2cccc([N+](=O)[O-])c2)ccc1[O-].[Na+] [Alizarin Yellow GG]
- fold less effective than SAS (SXc− [1]): about 5 fold
- IC50 (SXc− [1]; [4]): 30 ± 7 µM

Molecule: Nc1c(/N=N/c2ccc(-c3ccc(/N=N/c4cc(S(=O)(=O)O)c5ccccc5c4N)cc3)cc2)cc(S(=O)(=O)O)c2ccccc12 [Congo Red]
- block of glutamate uptake by SXc− (in words) (SXc− [3]): relatively poor blocker

Molecule: O=C(O)c1cc(N=Nc2ccc([N+](=O)[O-])cc2)ccc1O [Mordant Orange 1]
- IC50 (SXc− [1]; [4]): 38 ± 3 µM

Molecule: O=C(O)c1cc(/N=N/c2ccc(S(=O)(=O)Nc3ccccn3)cc2)ccc1O [Sulfasalazine]
- Ki (SXc− [2]): 10.4 ± 1.3 µM
- Inhibitory Mechanism (SXc− [2]): Competitive
- Inhibitory Mechanism (SXc− [2]; listed as SAS): competitive inhibition

Molecule: Chrome Yellow
- fold less effective than SAS (SXc− [1]): about 5 fold
- IC50 (SXc− [1]; [4]): 27 ± 4 µM

Further lines, results first:

- IC50 (SXc− [1]; [4]): 191 ± 8 µM
Molecule: CC(=O)Nc1cc(S(=O)(=O)O)cc2cc(S(=O)(=O)O)c(N=Nc3ccccc3)c(O)c12 [Acid Red 1]

- IC50 (SXc− [1]; [4]): 130 ± 23 µM
Molecule: O=[N+]([O-])c1ccc(N=Nc2c(S(=O)(=O)O)cc3cc(S(=O)(=O)O)cc(O)c3c2O)cc1 [Chromotrope 2B]

- IC50 (SXc− [1]; [4]): 21 ± 5 µM
Molecule: O=S(=O)(O)c1cc(O)c2c(O)c(N=Nc3ccccc3)c(S(=O)(=O)O)cc2c1 [Chromotrope 2R]

- IC50 (SXc− [1]; [4]): 155 ± 11 µM
Molecule: Nc1cc(S(=O)(=O)O)cc2cc(S(=O)(=O)O)c(N=Nc3cc([N+](=O)[O-])cc(Cl)c3O)c(O)c12 [Gallion]

- IC50 (SXc− [1]; [4]): > 250 µM
Molecule: COc1ccccc1N=Nc1c(S(=O)(=O)O)cc2cc(S(=O)(=O)O)cc(NC(C)=O)c2c1O [Pontacyl Carmine 2B]

- IC50 (SXc− [1]): > 250 µM
Molecule: O=S(=O)(O)c1cc(O)c2c(O)c(/N=N/c3cccc4ccccc34)c(S(=O)(=O)O)cc2c1 [Pontacyl Violet 6R]
